Reference: publication PMC10848874 (Bioorganic & medicinal chemistry, 2023)
“Also recorded” adds a separate entry of the source.

Columns and labels:
[1] = tested on: purified bovine brain tubulin; assay: Inhibition of tubulin polymerization; assay type: biochemical; settings: oxetane analogues compared with their ketone counterparts
Method in brief: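 Bovine brain tubulin at 1 mg/mL (10 μM) in 0.8 M monosodium glutamate (pH 6.6) with 4% (v/v) DMSO and varied test compound concentrations, preincubated 15 min at 30 °C without GTP. The mix was chilled to 0 °C, then GTP added (0.1 mM final), and warmed to 30 °C over about 30 s.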

PANC-1 cells = assay: Wound healing; assay type: cell-based, human; settings: for Scratch gap closure: PANC-1 cells, 37 °C, 5% CO2; for PANC-1 cell migration in wound healing assay (in words): 0.5 and 1 μM
Method in brief: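 PANC-1 cells in DMEM with 10% heat-inactivated FBS and 30 μg/mL gentamicin were seeded at about 1 × 10⁵ cells per well in 6-well plates and grown to 70–80% confluency. Each well was scratched with a sterile pipette tip, then medium and detached cells were removed. Duplicate wells received 0.5 or 1 μM test compound or control (final DMSO ≤0.2%). Closure was imaged by automated microscopy (4X) for 48 h.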

Row | SMILES | Inhibition of tubulin polymerization (in words) [1] | Scratch gap closure (PANC-1 cells; 0.5 μM compound) | Scratch gap closure (PANC-1 cells; 1 μM compound) | PANC-1 cell migration in wound healing assay (in words) (PANC-1 cells)
1 | COc1cc(C2(c3c(-c4ccccc4)[nH]c4cc(Cl)ccc34)COC2)cc(OC)c1OC [Compound 5k, 6-Chloro-2-phenyl-3-(3-(3,4,5-trimethoxyphenyl)oxetan-3-yl)-1H-indole] | at most weakly active as inhibitors of tubulin polymerization; also recorded: no significant tubulin assembly inhibition activity | – | – | –
2 | COc1cc(C2(c3c(-c4ccccc4)[nH]c4cc(Br)ccc34)COC2)cc(OC)c1OC [Compound 5c, 6-Bromo-2-phenyl-3-(3-(3,4,5-trimethoxyphenyl)oxetan-3-yl)-1H-indole] | at most weakly active as inhibitors of tubulin polymerization; also recorded: no significant tubulin assembly inhibition activity | gap is not completely closed after 40 h | gap remains open after 40 h | inhibited PANC-1 cell migration
3 | COc1cc(C2(c3c(-c4ccccc4)[nH]c4c(OC)cccc34)COC2)cc(OC)c1OC [Compound 5h, 7-Methoxy-2-phenyl-3-(3-(3,4,5-trimethoxyphenyl)oxetan-3-yl)-1H-indole] | at most weakly active as inhibitors of tubulin polymerization; also recorded: no significant tubulin assembly inhibition activity | gap is not closed after 48 h | gap remains open after 48 h | inhibited PANC-1 cell migration
4 | COc1ccc2[nH]c(-c3ccccc3)c(C3(c4cc(OC)c(OC)c(OC)c4)COC3)c2c1 [Compound 5l, 5-Methoxy-2-phenyl-3-(3-(3,4,5-trimethoxyphenyl)oxetan-3-yl)-1H-indole] | at most weakly active as inhibitors of tubulin polymerization; also recorded: no significant tubulin assembly inhibition activity | – | – | –
5 | COc1ccc2c(C3(c4cc(OC)c(OC)c(OC)c4)COC3)c(-c3ccc(OC)c(O)c3)[nH]c2c1 [Compound 5m, 2-Methoxy-5-(6-methoxy-3-(3-(3,4,5-trimethoxyphenyl)oxetan-3-yl)-1H-indol-2-yl)phenol] | at most weakly active as inhibitors of tubulin polymerization; also recorded: no significant tubulin assembly inhibition activity | – | – | –
